The values that follow come from ChEMBL document CHEMBL1268917, “Synthesis and biological evaluation of radio-iodinated benzimidazoles as SPECT imaging agents for NR2B subtype of NMDA receptor” (Bioorg Med Chem, 2010).

Data set [1] relates to Liver. The data set is described as follows: Biodistribution in ddY mouse liver assessed per gram of tissue at 14.8 kBq, iv after 360 mins. Format: ADME, organism-based. To be noted: in vivo, 6 h. In a few lines:
(§1)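 Killed at set times after injection; organs and blood removed, weighed, gamma counted. Data as % injected dose per gram tissue, mean SD, n = 5–6.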

Data set [2] deals with Intestine. The data set is described as follows: Biodistribution in ddY mouse intestine assessed per gram of tissue at 14.8 kBq, iv after 360 mins. Format: ADME, organism-based. To be noted: in vivo, 6 h. Summed up: as §1
In data set [3] the test system is Kidney. The data set is described as follows: Biodistribution in ddY mouse kidney assessed per gram of tissue at 148 kBq, iv after 180 mins in presence of 50 mg/kg, iv of cyclosporin A administered 30 mins before compound challenge (reference value: 4.49 +/- 1.34 %). Format: ADME, organism-based. Also noted: dose 50 mg/kg, route intravenous. To be noted: in vivo, 3 h.

In data set [4] the test system is Blood. The data set is described as follows: Biodistribution in ddY mouse blood assessed per gram of tissue at 148 kBq, iv after 180 mins in presence of 200 mg/kg, iv of probenecid administered 30 mins before compound challenge (reference value: 0.46 +/- 0.07 %). Format: ADME, organism-based. Also noted: dose 200 mg/kg, route intravenous. Particulars: in vivo, 3 h.

Data set [5] concerns Spleen. The data set is described as follows: Biodistribution in ddY mouse spleen assessed per gram of tissue at 14.8 kBq, iv after 180 mins. Particulars: in vivo, 3 h. Format: ADME, organism-based. Summed up: (§2)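 Radioiodinated tracer (14.8 kBq) injected via tail vein into male ddY mice (6 weeks, 30–35 g). Organs removed at set times after injection, weighed and gamma-counted; uptake expressed as % injected dose per gram tissue, mean ± SD, n = 5–6.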

Data set [6] has as its system Blood. The data set is described as follows: Biodistribution in ddY mouse blood assessed per gram of tissue at 14.8 kBq, iv after 360 mins. Particulars: in vivo, 6 h. Format: ADME, organism-based. Summed up: as §1
Data set [7] has as its system Blood. The data set is described as follows: Biodistribution in ddY mouse blood assessed per gram of tissue at 14.8 kBq, iv after 0.5 mins. Format: ADME, organism-based. To be noted: in vivo. Summed up: as §1
Data set [8] has as its system Intestine. The data set is described as follows: Biodistribution in ddY mouse intestine assessed per gram of tissue at 14.8 kBq, iv after 0.5 mins. To be noted: in vivo. Format: ADME, organism-based. In a few lines:
as §1

Data set [9] has as its system Pancreas. The data set is described as follows: Biodistribution in ddY mouse pancreas assessed per gram of tissue at 14.8 kBq, iv after 0.5 mins. Format: ADME, organism-based. To be noted: in vivo. Summed up:
as §2

Data set [10] relates to Lung. The data set is described as follows: Biodistribution in ddY mouse lung assessed per gram of tissue at 14.8 kBq, iv after 0.5 mins. Format: ADME, organism-based. To be noted: in vivo. Summed up: as §2
Data set [11] concerns Kidney. The data set is described as follows: Biodistribution in ddY mouse kidney assessed per gram of tissue at 14.8 kBq, iv after 5 mins. Particulars: in vivo. Format: ADME, organism-based. Summed up:
as §1

The test system of data set [12] is Intestine. The data set is described as follows: Biodistribution in ddY mouse intestine assessed per gram of tissue at 14.8 kBq, iv after 5 mins. Format: ADME, organism-based. To be noted: in vivo. Summed up:
as §1

In data set [13] the test system is Stomach. The data set is described as follows: Biodistribution in ddY mouse stomach assessed per gram of tissue at 14.8 kBq, iv after 5 mins. Format: ADME, organism-based. Particulars: in vivo. In a few lines: as §2
Data set [14] deals with Spleen. The data set is described as follows: Biodistribution in ddY mouse spleen assessed per gram of tissue at 14.8 kBq, iv after 5 mins. Format: ADME, organism-based. To be noted: in vivo. Summed up: as §2
The subject of data set [15] is Lung. The data set is described as follows: Biodistribution in ddY mouse lung assessed per gram of tissue at 14.8 kBq, iv after 5 mins. Format: ADME, organism-based. Particulars: in vivo. Summed up:
as §2

Data set [16] relates to Kidney. The data set is described as follows: Biodistribution in ddY mouse kidney assessed per gram of tissue at 14.8 kBq, iv after 30 mins. Format: ADME, organism-based. Particulars: in vivo, 0.5 h. Summed up:
as §1

The subject of data set [17] is Intestine. The data set is described as follows: Biodistribution in ddY mouse intestine assessed per gram of tissue at 14.8 kBq, iv after 30 mins. Format: ADME, organism-based. To be noted: in vivo, 0.5 h. In a few lines: as §1
Data set [18] has as its system Pancreas. The data set is described as follows: Biodistribution in ddY mouse pancreas assessed per gram of tissue at 14.8 kBq, iv after 30 mins. Format: ADME, organism-based. To be noted: in vivo, 0.5 h. Summed up:
as §2

For data set [19], the system named is Heart. The data set is described as follows: Biodistribution in ddY mouse heart assessed per gram of tissue at 14.8 kBq, iv after 30 mins. Particulars: in vivo, 0.5 h. Format: ADME, organism-based. In a few lines:
as §1

In data set [20] the test system is Blood. The data set is described as follows: Biodistribution in ddY mouse blood assessed per gram of tissue at 14.8 kBq, iv after 60 mins. Format: ADME, organism-based. To be noted: in vivo, 1 h. Summed up: as §1
Data set [21] relates to Kidney. The data set is described as follows: Biodistribution in ddY mouse kidney assessed per gram of tissue at 14.8 kBq, iv after 60 mins. Format: ADME, organism-based. To be noted: in vivo, 1 h. In a few lines:
as §1

Data set [22] deals with Liver. The data set is described as follows: Biodistribution in ddY mouse liver assessed per gram of tissue at 148 kBq, iv after 180 mins in presence of 200 mg/kg, iv of probenecid administered 30 mins before compound challenge (reference value: 19.13 +/- 2.09 %). Particulars: in vivo, 3 h.
The subject of data set [23] is Kidney. The data set is described as follows: Biodistribution in ddY mouse kidney assessed per gram of tissue at 148 kBq, iv after 180 mins in presence of 200 mg/kg, iv of probenecid administered 30 mins before compound challenge (reference value: 6.29 +/- 1.47 %). To be noted: in vivo, 3 h.

With `Oc1ccc2nc(CN3CCC(Cc4ccc([125I])cc4)CC3)[nH]c2c1`, the Drug uptake in data set [1] was 30.16 % ID/g; in data set [2], 5.89 % ID/g; in data set [3] it was 4.8 % ID/g; in data set [4], 0.41 % ID/g; in data set [5] it was 4.25 % ID/g; in data set [6], 0.28 % ID/g. The Drug uptake in data set [7] came out at 3.22 % ID/g; in data set [8], 4.02 % ID/g; in [9] it was 0.49 % ID/g; in [10], 6.6 % ID/g; in data set [11], 12.2 % ID/g; in data set [12] it was 1.83 % ID/g. For the same molecule, the Drug uptake in data set [13] is given as 1.93 % ID/g; in data set [14] it was 5.66 % ID/g; in data set [15] it was 14.48 % ID/g; in [16], 11.2 % ID/g; in [17] it was 2.39 % ID/g; in data set [18], 6.1 % ID/g. Moreover, the Drug uptake in [19] is 2.31 % ID/g; in [20], 0.75 % ID/g; in data set [21], 10.34 % ID/g; in data set [22], 20 % ID/g; in data set [23] it was 4.2 % ID/g.
